Measurements reported in ChEMBL document CHEMBL3272198, “Preparation and in vitro antifungal activities of some quinolizidine derived hemiaminals and beta-tert-amino sulfides” (1976).
Active and inactive are the calls of the source. No cut-off for these calls is given here.

Legend:
Type in all cases: functional
[1] = test system: Blastomyces dermatitidis; assay: Antifungal activity against Blastomyces dermatitidis Gilchrist & Stokes isolate 1107 at 100 ug/ml after 3 weeks (reference value: 40 mm); details: Gilchrist & Stokes isolate 1107, 504 h, read-out: DIZ
Outline: (§1)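 Mycelial phase grown on Sabouraud dextrose agar at 25°C. Agar pH was set to 6 before the test solution was added and was 5.0-5.5 after. Test solutions contained HOAc and Me2SO, and solvent and blank controls were included. Each quadrant was center-inoculated with a 2 × 2 mm piece of a 2-week-old mycelial culture. Colony diameter was measured weekly for 3 weeks and reported as total increments (mm). Duplicates were run.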

[2] = test system: Blastomyces dermatitidis; assay: Antifungal activity against Blastomyces dermatitidis Gilchrist & Stokes isolate 1107 at 20 ug/ml after 3 weeks (reference value: 40 mm); details: Gilchrist & Stokes isolate 1107, 504 h, read-out: DIZ
[3] = test system: Blastomyces dermatitidis; assay: Antifungal activity against Blastomyces dermatitidis Gilchrist & Stokes isolate 1107 at 10 ug/ml after 3 weeks (reference value: 40 mm); details: Gilchrist & Stokes isolate 1107, 504 h, read-out: DIZ; outline: as §1
[4] = test system: Histoplasma capsulatum; assay: Antifungal activity against Histoplasma capsulatum Darling isolate 1098 at 10 ug/ml after 3 weeks (reference value: 28 mm); details: Darling isolate 1098, 504 h, read-out: DIZ
[5] = test system: Histoplasma capsulatum; assay: Antifungal activity against Histoplasma capsulatum Darling isolate 1106 at 100 ug/ml after 1 week (reference value: 14 mm)
[6] = test system: Histoplasma capsulatum; assay: Antifungal activity against Histoplasma capsulatum Darling isolate 1106 at 60 ug/ml after 1 week (reference value: 14 mm)
[7] = test system: Histoplasma capsulatum; assay: Antifungal activity against Histoplasma capsulatum Darling isolate 1106 at 20 ug/ml after 1 week (reference value: 14 mm); details: Darling isolate 1106, 168 h, read-out: DIZ
[8] = test system: Histoplasma capsulatum; assay: Antifungal activity against Histoplasma capsulatum Darling isolate 1106 at 10 ug/ml after 1 week (reference value: 14 mm); details: Darling isolate 1106, 168 h, read-out: DIZ
[9] = test system: Histoplasma capsulatum; assay: Antifungal activity against Histoplasma capsulatum Darling isolate 1106 at 20 ug/ml after 2 weeks (reference value: 25 mm); details: Darling isolate 1106, 336 h, read-out: DIZ
[10] = test system: Histoplasma capsulatum; assay: Antifungal activity against Histoplasma capsulatum Darling isolate 1106 at 10 ug/ml after 2 weeks (reference value: 25 mm); details: Darling isolate 1106, 336 h, read-out: DIZ
[11] = test system: Histoplasma capsulatum; assay: Antifungal activity against Histoplasma capsulatum Darling isolate 1106 at 80 ug/ml after 3 weeks (reference value: 31 mm)
[12] = test system: Histoplasma capsulatum; assay: Antifungal activity against Histoplasma capsulatum Darling isolate 1106 at 20 ug/ml after 3 weeks (reference value: 31 mm); details: Darling isolate 1106, 504 h, read-out: DIZ
[13] = test system: Blastomyces dermatitidis; assay: Antifungal activity against Blastomyces dermatitidis Gilchrist & Stokes isolate 1099 at 100 ug/ml after 1 week (reference value: 14 mm)
[14] = test system: Blastomyces dermatitidis; assay: Antifungal activity against Blastomyces dermatitidis Gilchrist & Stokes isolate 1099 at 40 ug/ml after 1 week (reference value: 14 mm)
[15] = test system: Blastomyces dermatitidis; assay: Antifungal activity against Blastomyces dermatitidis Gilchrist & Stokes isolate 1099 at 20 ug/ml after 1 week (reference value: 14 mm); details: Gilchrist & Stokes isolate 1099, 168 h, read-out: DIZ; outline: as §1
[16] = test system: Blastomyces dermatitidis; assay: Antifungal activity against Blastomyces dermatitidis Gilchrist & Stokes isolate 1099 at 100 ug/ml after 2 weeks (reference value: 27 mm)
[17] = test system: Blastomyces dermatitidis; assay: Antifungal activity against Blastomyces dermatitidis Gilchrist & Stokes isolate 1099 at 80 ug/ml after 2 weeks (reference value: 27 mm)
[18] = test system: Blastomyces dermatitidis; assay: Antifungal activity against Blastomyces dermatitidis Gilchrist & Stokes isolate 1099 at 40 ug/ml after 2 weeks (reference value: 27 mm); details: Gilchrist & Stokes isolate 1099, 336 h, read-out: DIZ; outline: as §1
[19] = test system: Blastomyces dermatitidis; assay: Antifungal activity against Blastomyces dermatitidis Gilchrist & Stokes isolate 1099 at 20 ug/ml after 2 weeks (reference value: 27 mm); details: Gilchrist & Stokes isolate 1099, 336 h, read-out: DIZ
[20] = test system: Blastomyces dermatitidis; assay: Antifungal activity against Blastomyces dermatitidis Gilchrist & Stokes isolate 1099 at 100 ug/ml after 3 weeks (reference value: 34 mm); outline: as §1
[21] = test system: Blastomyces dermatitidis; assay: Antifungal activity against Blastomyces dermatitidis Gilchrist & Stokes isolate 1099 at 60 ug/ml after 3 weeks (reference value: 34 mm); details: Gilchrist & Stokes isolate 1099, 504 h, read-out: DIZ; outline: as §1
[22] = test system: Blastomyces dermatitidis; assay: Antifungal activity against Blastomyces dermatitidis Gilchrist & Stokes isolate 1099 at 40 ug/ml after 3 weeks (reference value: 34 mm); details: Gilchrist & Stokes isolate 1099, 504 h, read-out: DIZ; outline: as §1
[23] = test system: Blastomyces dermatitidis; assay: Antifungal activity against Blastomyces dermatitidis Gilchrist & Stokes isolate 1099 at 20 ug/ml after 3 weeks (reference value: 34 mm); details: Gilchrist & Stokes isolate 1099, 504 h, read-out: DIZ
[24] = test system: Blastomyces dermatitidis; assay: Antifungal activity against Blastomyces dermatitidis Gilchrist & Stokes isolate 1099 at 10 ug/ml after 3 weeks (reference value: 34 mm); details: Gilchrist & Stokes isolate 1099, 504 h, read-out: DIZ; outline: as §1
[25] = test system: Blastomyces dermatitidis; assay: Antifungal activity against Blastomyces dermatitidis Gilchrist & Stokes isolate 1107 at 20 ug/ml after 2 weeks (reference value: 35 mm); details: Gilchrist & Stokes isolate 1107, 336 h, read-out: DIZ
[26] = test system: Histoplasma capsulatum; assay: Antifungal activity against Histoplasma capsulatum Darling isolate 1098 at 100 ug/ml after 1 week (reference value: 12 mm)
[27] = test system: Histoplasma capsulatum; assay: Antifungal activity against Histoplasma capsulatum Darling isolate 1098 at 80 ug/ml after 1 week (reference value: 12 mm)
[28] = test system: Histoplasma capsulatum; assay: Antifungal activity against Histoplasma capsulatum Darling isolate 1098 at 40 ug/ml after 1 week (reference value: 12 mm); details: Darling isolate 1098, 168 h, read-out: DIZ
[29] = test system: Histoplasma capsulatum; assay: Antifungal activity against Histoplasma capsulatum Darling isolate 1098 at 10 ug/ml after 1 week (reference value: 12 mm); details: Darling isolate 1098, 168 h, read-out: DIZ
[30] = test system: Histoplasma capsulatum; assay: Antifungal activity against Histoplasma capsulatum Darling isolate 1098 at 60 ug/ml after 2 weeks (reference value: 21 mm); details: Darling isolate 1098, 336 h, read-out: DIZ
[31] = test system: Histoplasma capsulatum; assay: Antifungal activity against Histoplasma capsulatum Darling isolate 1098 at 10 ug/ml after 2 weeks (reference value: 21 mm); details: Darling isolate 1098, 336 h, read-out: DIZ
[32] = test system: Histoplasma capsulatum; assay: Antifungal activity against Histoplasma capsulatum Darling isolate 1098 at 20 ug/ml after 3 weeks (reference value: 28 mm); details: Darling isolate 1098, 504 h, read-out: DIZ
[33] = Darling isolate 1106, 168 h, read-out: DIZ
[34] = Gilchrist & Stokes isolate 1099, 168 h, read-out: DIZ
[35] = Gilchrist & Stokes isolate 1099, 336 h, read-out: DIZ
[36] = Darling isolate 1098, 168 h, read-out: DIZ

Row | SMILES | zone of inhibition at 100 µg/mL [1] [mm] | zone of inhibition at 20 µg/mL [2] [mm] | zone of inhibition at 10 µg/mL [3] [mm] | zone of inhibition at 10 µg/mL [4] [mm] | zone of inhibition at 20 µg/mL [7] [mm] | zone of inhibition at 10 µg/mL [8] [mm] | zone of inhibition at 20 µg/mL [9] [mm] | zone of inhibition at 10 µg/mL [10] [mm] | zone of inhibition at 20 µg/mL [12] [mm] | zone of inhibition at 20 µg/mL [15] [mm] | zone of inhibition at 40 µg/mL [18] [mm] | zone of inhibition at 20 µg/mL [19] [mm] | zone of inhibition at 60 µg/mL [21] [mm] | zone of inhibition at 40 µg/mL [22] [mm] | zone of inhibition at 20 µg/mL [23] [mm] | zone of inhibition at 10 µg/mL [24] [mm] | zone of inhibition at 20 µg/mL [25] [mm] | zone of inhibition at 40 µg/mL [28] [mm] | zone of inhibition at 10 µg/mL [29] [mm] | zone of inhibition at 60 µg/mL [30] [mm] | other results
1 | C[C@@H]1CC[C@@H](c2ccoc2)N2C(O)[C@@](C)(Sc3ccccc3)CC[C@@H]12 (some centres undefined) | 3 | 22 | 32 | 25 | 6 | 9 | 11 | 19 | 15 | 7 | 10 | 14 | 9 | 14 | 18 | 27 | 18 | 6 | 10 | 2 | Activity [5]: Active; Activity [6]: Active; Activity [11]: Active; Activity [13]: Active; Activity [14]: inactive; Activity [16]: Active; Activity [17]: Active; Activity [20]: Active; Activity [26]: Active; Activity [27]: Active; zone of inhibition at 10 µg/mL [31]: 19 mm; zone of inhibition at 20 µg/mL [32]: 18 mm
2 | CS[C@@]1(C)CC[C@@H]2CCCCN2C1O (some centres undefined) | 40 | 40 | 40 | 31 | 11 | 11 | 20 | 21 | 26 | 15 | 26 | 26 | 32 | 34 | 35 | 38 | 34 | 9 | 11 | 18 | zone of inhibition at 100 µg/mL [5, 33]: 9 mm; zone of inhibition at 60 µg/mL [6, 33]: 10 mm; zone of inhibition at 80 µg/mL ([11]; Darling isolate 1106, 504 h, read-out: DIZ): 26 mm; zone of inhibition at 100 µg/mL [13, 34]: 13 mm; zone of inhibition at 40 µg/mL [14, 34]: 13 mm; zone of inhibition at 100 µg/mL [16, 35]: 25 mm; zone of inhibition at 80 µg/mL [17, 35]: 25 mm; zone of inhibition at 100 µg/mL ([20]; Gilchrist & Stokes isolate 1099, 504 h, read-out: DIZ): 33 mm; zone of inhibition at 100 µg/mL [26, 36]: 8 mm; zone of inhibition at 80 µg/mL [27, 36]: 9 mm; zone of inhibition at 10 µg/mL [31]: 20 mm; zone of inhibition at 20 µg/mL [32]: 31 mm
